The source of these data is ChEMBL document CHEMBL1932969, “Acyl derivatives of boswellic acids as inhibitors of NF-κB and STATs” (Bioorg Med Chem Lett, 2012).

The structures appear in SMILES notation. Activity calls are given as the source filed them. No cut-off for these calls is given here.

Test [1] deals with Transcription factor p65 (Homo sapiens) (UniProt Q04206). Put plainly: Inhibition of NF-kappaB p65 subunit protein expression in p53-deficient human HL60 cells at 50 uM after 6 hrs by Western blot analysis. Particulars: HL-60. It is filed as cell-based. Summed up:
(§1)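 HL-60 cells treated with or without compound (20 and 50 µM) for 6 h. Total cell lysates (70 µg protein) are run on 10% SDS–PAGE and immunoblotted for NF-κB p50 and p65.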

Test [2] relates to HL-60. The test can be described thus: Induction of apoptosis in p53-deficient human HL60 cells assessed as DNA fragmentation at 50 uM after 6 hrs by agarose gel electrophoresis. The format is functional, cell-based. Summed up: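 2 × 10⁶ HL-60 cells treated with derivatives at 50 µM for 6 h, then scored for an apoptotic DNA ladder of 180–200 bp fragments or multiples. The positive control is 4 µM camptothecin for 6 h.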

In test [3] the test system is HL-60. The test can be described thus: Inhibition of NF-kappaB p50 subunit protein expression in p53-deficient human HL60 cells at 50 uM after 6 hrs by Western blot analysis. The format is cell-based. Summed up: as §1
A further test deals with SW-620. Put plainly: Anticancer activity against human SW620 cells assessed as growth inhibition at 50 uM after 48 hrs by SRB assay. It is filed as functional. The following applies: SW-620, 48 h, read-out: GI. In a few lines: (§2)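 Cells exposed to test compounds at 50 µM for 48 h. Read-out is percent growth inhibition, with SEM given. 5-Fluorouracil and adriamycin serve as reference agents.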

In test [4] the test system is HL-60. Put plainly: Inhibition of STAT3alpha protein expression in p53-deficient human HL60 cells at 20 to 50 uM after 6 hrs by Western blot analysis. The format is cell-based.
Test [5] can be described thus: Cytotoxicity against human HGF cells after 48 hrs by MTT assay. The format is cell-based. Summed up: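 Cell proliferation measured by MTT. Cells are incubated with each analog for 48 h at the indicated concentrations, then MTT reduction is read as an index of viability. OD of the untreated control is taken as 100% viability, and IC50 is derived from this.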
Another test concerns HEp-2. The test can be described thus: Anticancer activity against human Hep2 cells assessed as growth inhibition at 50 uM after 48 hrs by SRB assay. It is filed as functional. The following applies: HEp-2, 48 h, read-out: GI. Summed up: as §2
The target of test [6] is Transcription factor p65 (Homo sapiens) (UniProt Q04206). The test can be described thus: Inhibition of NF-kappaB p65 subunit protein expression in p53-deficient human HL60 cells at 20 uM after 6 hrs by Western blot analysis. It is filed as cell-based. The following applies: HL-60. Summed up:
as §1

Test [7] concerns the target Signal transducer and activator of transcription 3 (Homo sapiens) (UniProt P40763). Put plainly: Inhibition of STAT3 Thr705 phosphorylation in p53-deficient human HL60 cells at 20 to 50 uM after 6 hrs by Western blot analysis. The format is cell-based. Particulars: HL-60.
The subject of test [8] is HL-60. Put plainly: Induction of apoptosis in p53-deficient human HL60 cells assessed as apoptotic cells at 50 uM after 6 hrs by FITC-conjugated annexinV/PI-based flow cytometric analysis (reference value: 5 %). It is filed as functional. Summed up:
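HL-60 cells incubated with each analog at 50 µM for 6 h, stained with annexin V-FITC/propidium iodide and analysed by flow cytometry. Lower right quadrant is apoptotic, upper right post-apoptotic, upper left necrotic. Three experiments, with representative dot plots shown.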

Test [9] concerns the target Signal transducer and activator of transcription 3 (Homo sapiens) (UniProt P40763). Put plainly: Inhibition of STAT3 Ser727 phosphorylation in p53-deficient human HL60 cells at 20 to 50 uM after 6 hrs by Western blot analysis. It is filed as cell-based. Particulars: HL-60.

Transcription factor p65 (Homo sapiens), sequence (Q04206 whole entry): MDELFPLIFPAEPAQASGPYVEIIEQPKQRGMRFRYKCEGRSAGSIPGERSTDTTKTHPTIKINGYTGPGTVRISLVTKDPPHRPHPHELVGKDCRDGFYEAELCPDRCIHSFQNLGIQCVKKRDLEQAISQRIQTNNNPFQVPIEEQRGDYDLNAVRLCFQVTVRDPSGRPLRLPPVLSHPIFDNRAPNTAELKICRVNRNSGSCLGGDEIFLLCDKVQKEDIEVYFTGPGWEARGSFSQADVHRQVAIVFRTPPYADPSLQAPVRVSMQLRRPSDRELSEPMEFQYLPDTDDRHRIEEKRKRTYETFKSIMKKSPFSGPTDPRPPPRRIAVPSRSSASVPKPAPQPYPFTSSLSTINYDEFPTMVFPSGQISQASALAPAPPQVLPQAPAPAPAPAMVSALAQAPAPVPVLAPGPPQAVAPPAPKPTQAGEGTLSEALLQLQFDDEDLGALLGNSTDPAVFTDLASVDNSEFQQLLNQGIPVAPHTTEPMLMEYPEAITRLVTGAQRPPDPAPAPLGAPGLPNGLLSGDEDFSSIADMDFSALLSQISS
Signal transducer and activator of transcription 3 (Homo sapiens), sequence (P40763 whole entry): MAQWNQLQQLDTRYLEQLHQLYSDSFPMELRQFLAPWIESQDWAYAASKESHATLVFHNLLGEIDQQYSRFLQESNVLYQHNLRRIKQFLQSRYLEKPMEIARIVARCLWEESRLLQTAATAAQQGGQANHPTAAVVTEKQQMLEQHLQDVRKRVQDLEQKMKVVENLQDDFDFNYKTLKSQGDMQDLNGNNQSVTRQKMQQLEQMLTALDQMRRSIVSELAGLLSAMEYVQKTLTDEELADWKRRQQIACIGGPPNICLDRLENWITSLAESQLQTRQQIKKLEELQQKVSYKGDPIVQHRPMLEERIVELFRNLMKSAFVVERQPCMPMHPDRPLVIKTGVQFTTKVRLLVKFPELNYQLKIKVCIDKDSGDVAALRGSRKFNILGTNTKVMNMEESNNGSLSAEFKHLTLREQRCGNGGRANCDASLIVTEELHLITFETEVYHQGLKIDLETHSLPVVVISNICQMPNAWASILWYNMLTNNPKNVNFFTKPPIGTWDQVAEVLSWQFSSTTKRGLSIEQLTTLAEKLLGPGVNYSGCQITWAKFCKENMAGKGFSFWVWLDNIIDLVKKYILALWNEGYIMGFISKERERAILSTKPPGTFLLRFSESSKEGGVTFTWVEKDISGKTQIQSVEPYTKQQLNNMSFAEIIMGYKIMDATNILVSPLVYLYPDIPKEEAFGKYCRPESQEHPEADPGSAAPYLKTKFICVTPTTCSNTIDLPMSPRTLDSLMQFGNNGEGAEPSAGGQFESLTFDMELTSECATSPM

`CCCC(=O)O[C@@H]1CC[C@@]2(C)[C@@H](CC[C@]3(C)[C@@H]2C(=O)C=C2[C@@H]4[C@@H](C)[C@H](C)CC[C@]4(C)CC[C@]23C)[C@@]1(C)C(=O)O`: the inhibition in test [1] and in [6] was 90% each time. For the same molecule, in the test on HL-60 [2], the outcome was Active. Also, the inhibition entry (with HL-60 [3]; in the test on HL-60 [4]; in [7]; in [9]) was “Active” in each case. For the same molecule, the inhibition of growth at 50 µM in the test with SW-620 came out at 97%; in the test on HEp-2 it was 98%. The molecule also registered a half-inhibitory concentration (IC50) in test [5] of 80 µM. In addition, the Activity in the test with HL-60 [8] was 32%.
